Here are results for 36 sequences from the array DNA melting data of Ke et al. (doi:10.1101/2024.01.08.574731).

A short description of data set [1]: melting temperature; fluorescence melt of hairpins on a sequencing array, two-state fit, raised by 9.35 °C to match UV melts. The following applies: sodium 0.088 M. The essentials:
(§1)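 Hairpins were imaged by Cy3 fluorescence on a sequenced MiSeq flow cell with annealed Cy3 and quencher oligos, in 50 mM Na-HEPES pH 8.0, 25 mM NaCl, in 2.5 °C steps up to 60 °C. Bootstrapped two-state fits of normalised signals gave melting temperature and folding enthalpy. Four replicates were combined by inverse variance, and fitted temperatures were raised by 9.35 °C to match UV melts.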

Data set [2] is described as follows: folding enthalpy; higher = less favourable; fluorescence melt of hairpins on a sequencing array, two-state fit. The following applies: sodium 0.088 M. Put shortly: as §1

As for GGTAGGACGAAAGTCACC (((..(((....)))))), the Tm in data set [1] amounted to 35.8 °C. In data set [2], the folding enthalpy was -15.5 kcal/mol.
The matching figures for GGTAGGGCGAAAGCCACC (((..(((....)))))): 41.9 °C and -14 kcal/mol.
In the same order, the values of GGTAGGGGAAACCCTGTC (..((((....))))..) are 32.2 °C and -13.1 kcal/mol.
Take GGTAGTACGAAAGTAACC (((..(((....)))))): the Tm in data set [1] came to 27.4 °C. Further, the folding enthalpy in data set [2] was -10.7 kcal/mol.
In the same order, the values of GGTAGTCGAAAGACACC (((.(((....)))))) are 50.4 °C and -20.1 kcal/mol.
The matching figures for GGTAGTGCGAAAGCAACC (((..(((....)))))): 32 °C and -10.8 kcal/mol.
As for GGTAGTGGAAACACTACC (((((((....))))))), the Tm in data set [1] is 62.9 °C. Besides, the folding enthalpy in data set [2] was -46.8 kcal/mol.
Turning to GGTAGTGGAAACATTGCC ((.(.((....)).).)), the Tm in data set [1] was determined as 28.5 °C. In addition, the folding enthalpy in data set [2] was -17.1 kcal/mol.
In the same order, the values of GGTAGTGGAAACGCTATC (.(((.(....).))).) are 30.8 °C and -15.7 kcal/mol.
Turning to GGTATACCGAAAGGTACC (((..(((....)))))), the Tm in data set [1] was determined as 36.4 °C. The folding enthalpy in data set [2] was -12.8 kcal/mol.
The matching figures for GGTATACGAAAGTAACC (((.(((....)))))): 34.9 °C and -19.3 kcal/mol.
The matching figures for GGTATAGGAAACTATACC (((((((....))))))): 52.1 °C and -42.4 kcal/mol.
In the same order, the values of GGTATATCGAAAGATACC (((..(((....)))))) are 33.6 °C and -16.3 kcal/mol.
For GGTATCCGAAAGGAACC (((.(((....)))))), the Tm in data set [1] is 44.4 °C. The folding enthalpy in data set [2] was -18.8 kcal/mol.
As to GGTATCCGAAAGGAGACC (((.(((....))).))), the Tm in data set [1] amounted to 58.5 °C. The folding enthalpy in data set [2] was -43 kcal/mol.
The matching figures for GGTATCGAAAGATAGACC ((((((....)))..))): 30.6 °C and -17 kcal/mol.
In the same order, the values of GGTATCGAAAGATCAACC ((((((....)))..))) are 27 °C and -12.9 kcal/mol.
As to GGTATCGAAAGATGACC ((((((....))).))), in data set [1], the Tm was 36.6 °C. The folding enthalpy in data set [2] is -22.1 kcal/mol.
In the same order, the values of GGTATCGAAAGATTACC ((((((....))).))) are 37.7 °C and -24.9 kcal/mol.
Consider GGTATCGGAAACGATATC (.(((((....))))).), for which, in data set [1], the Tm worked out at 45.7 °C. The folding enthalpy in data set [2] is -24.1 kcal/mol.
As for GGTATCGGAAACGATGTC (..((((....))))..), the Tm in data set [1] turned out to be 31.9 °C. Further, the folding enthalpy in data set [2] was -18.5 kcal/mol.
In the same order, the values of GGTATGGGAAACTGTACC ((((..(....)..)))) are 36.1 °C and -21.9 kcal/mol.
The matching figures for GGTCACGAAAGTGCTACC ((((((....)))..))): 36.3 °C and -15.6 kcal/mol.
Consider GGTCACGAAAGTGGAACC ((((((....)))..))), for which the Tm in data set [1] amounted to 40.5 °C. Besides, the folding enthalpy in data set [2] was -18.3 kcal/mol.
As for GGTCACGAAAGTGGACC ((((((....))).))), the Tm in data set [1] stood at 55.3 °C. For the same sequence, the folding enthalpy in data set [2] was -29 kcal/mol.
As to GGTCACGAAAGTGTAACC ((((((....)))..))), the Tm in data set [1] was 39.6 °C. Besides, the folding enthalpy in data set [2] is -18.3 kcal/mol.
Take GGTCACGAAAGTGTACC ((((((....))).))): the Tm in data set [1] turned out to be 51.5 °C. The folding enthalpy in data set [2] was -25.6 kcal/mol.
The matching figures for GGTCACGCGAAAGCGACC (((..(((....)))))): 47.4 °C and -14.2 kcal/mol.
Regarding GGTCACGGAAACACGACC ((((..(....)..)))), in data set [1], the Tm amounted to 34.5 °C. Besides, the folding enthalpy in data set [2] was -18.5 kcal/mol.
In the same order, the values of GGTCAGCCGAAAGGCACC (((..(((....)))))) are 38.3 °C and -11.4 kcal/mol.
As for GGTCAGGAAACTGACC ((((((....)))))), the Tm in data set [1] stood at 59.9 °C. For the same sequence, the folding enthalpy in data set [2] is -44.5 kcal/mol.
In the same order, the values of GGTCAGGGAAACCCAACC (((..((....))..))) are 29 °C and -9.32 kcal/mol.
The matching figures for GGTCAGGGAAACCCGACC ((((.((....)).)))): 50.2 °C and -32.6 kcal/mol.
On to GGTCAGTCGAAAGACACC (((..(((....)))))), for which, in data set [1], the Tm came to 32.9 °C. Moreover, the folding enthalpy in data set [2] is -13.3 kcal/mol.
GGTCATCGAAAGATAACC (((.(((....))).))): the Tm in data set [1] came out at 39.4 °C. In addition, the folding enthalpy in data set [2] was -26.8 kcal/mol.
GGTCATCGAAAGATTACC (((.(((....))).))): in data set [1], the Tm came to 42.6 °C. Moreover, the folding enthalpy in data set [2] is -34.3 kcal/mol.
